Results published in ChEMBL document CHEMBL1145884, “Synthesis and biological activity of novel 1beta-methylcarbapenems with oxyiminopyrrolidinylamide moiety” (2003).
≈ marks a conversion by molar mass, not a printed value.

Assays:
[1] = Compound was evaluated for its relative half life of hydrolysis to meropenem by partially purified porcine renal dihydropeptidase-I (DHP-I); format: functional; settings: Sus scrofa
Klebsiella aerogenes = assay: Antibacterial activity against Klebsiella aerogenes 1522E; format: functional
Outline: (§1)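 MIC was determined by agar dilution on Mueller–Hinton medium.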

Staphylococcus aureus [2] = assay: Antibacterial activity against Staphylococcus aureus 503; format: functional
Pseudomonas aeruginosa [3] = assay: Antibacterial activity against Pseudomonas aeruginosa 1592E
Pseudomonas aeruginosa [4] = assay: Antibacterial activity against Pseudomonas aeruginosa 1771M; format: functional; outline: as §1
Escherichia coli [5] = assay: Antibacterial activity against Escherichia coli 1507E; format: functional; outline: as §1
Pseudomonas aeruginosa [6] = assay: Antibacterial activity against Pseudomonas aeruginosa 9027; format: functional; outline: as §1
Salmonella typhimurium [7] = assay: Antibacterial activity against Salmonella Typhimurium; format: functional, Salmonella enterica subsp. enterica serovar Typhimurium; settings: Salmonella enterica; outline: as §1
Escherichia coli [8] = assay: Antibacterial activity against Escherichia coli 078; format: functional; outline: as §1
Enterobacter cloacae [9] = assay: Antibacterial activity against Enterobacter cloacae 1321E; format: functional; outline: as §1
Staphylococcus aureus [10] = assay: Antibacterial activity against Staphylococcus aureus 285; format: functional
Streptococcus pyogenes = assay: Antibacterial activity against Streptococcus pyogenes 308A; format: functional
Staphylococcus aureus [11] = assay: Antibacterial activity against Staphylococcus aureus SG 511; format: functional
Pseudomonas aeruginosa [12] = assay: Compound was evaluated for its antibacterial activity against Pseudomonas aeruginosa 2 MDR; format: functional
Escherichia coli [13] = assay: Compound was evaluated for its antibacterial activity against Escherichia coli DC 0; format: functional
Escherichia coli [14] = assay: Compound was evaluated for its antibacterial activity against Escherichia coli CCARM 1116 MDR; format: functional
Escherichia coli [15] = assay: Compound was evaluated for its antibacterial activity against Escherichia coli CCARM 1111 MDR; format: functional
Klebsiella pneumoniae [16] = assay: Compound was evaluated for its antibacterial activity against Klebsiella pneumoniae 3 ESBL; format: functional
Pseudomonas aeruginosa [17] = assay: Compound was evaluated for its antibacterial activity against Pseudomonas aeruginosa ATCC 27853; format: functional
Escherichia coli [18] = assay: Compound was evaluated for its antibacterial activity against Escherichia coli CCARM 1117 MDR; format: functional
Klebsiella pneumoniae [19] = assay: Compound was evaluated for its antibacterial activity against Klebsiella pneumoniae 5 ESBL; format: functional
Escherichia coli [20] = assay: Compound was evaluated for its antibacterial activity against Escherichia coli CCARM 1110 MDR; format: functional
Klebsiella pneumoniae [21] = assay: Compound was evaluated for its antibacterial activity against Klebsiella pneumoniae 2 ESBL; format: functional
Pseudomonas aeruginosa [22] = assay: Compound was evaluated for its antibacterial activity against Pseudomonas aeruginosa 3 MDR; format: functional
Enterobacter cloacae [23] = assay: Compound was evaluated for its antibacterial activity against Enterobacter cloacae P99; format: functional
Salmonella enteritidis [24] = assay: Compound was evaluated for its antibacterial activity against […] enteritidis 3; format: functional, Salmonella enterica subsp. enterica serovar Enteritidis; settings: Salmonella enterica
Escherichia coli [25] = assay: Compound was evaluated for its antibacterial activity against Escherichia coli ATCC 25922; format: functional
Klebsiella oxytoca = assay: Compound was evaluated for its antibacterial activity against Klebsiella oxytoca 1082E; format: functional
Klebsiella pneumoniae [26] = assay: Compound was evaluated for its antibacterial activity against Klebsiella pneumoniae 10 ESBL; format: functional
Salmonella typhimurium [27] = assay: Compound was evaluated for its antibacterial activity against Salmonella Typhimurium 1; format: functional, Salmonella enterica subsp. enterica serovar Typhimurium; settings: Salmonella enterica
Escherichia coli [28] = assay: Compound was evaluated for its antibacterial activity against Escherichia coli CCARM 1113 MDR; format: functional
Salmonella enteritidis [29] = assay: Compound was evaluated for its antibacterial activity against […] enteritidis; format: functional, Salmonella enterica subsp. enterica serovar Enteritidis; settings: Salmonella enterica
Shigella sonnei = assay: Compound was evaluated for its antibacterial activity against Shigella sonnei ATCC 9290; format: functional
Escherichia coli [30] = assay: Compound was evaluated for its antibacterial activity against Escherichia coli TEM; format: functional
Escherichia coli [31] = assay: Compound was evaluated for its antibacterial activity against Escherichia coli DC 2; format: functional
Escherichia coli [32] = assay: Compound was evaluated for its antibacterial activity against Escherichia coli CCARM 1112 MDR; format: functional
Klebsiella pneumoniae [33] = assay: Compound was evaluated for its antibacterial activity against Klebsiella pneumoniae 4 ESBL; format: functional
Pseudomonas aeruginosa [34] = assay: Compound was evaluated for its antibacterial activity against Pseudomonas aeruginosa 1 MDR; format: functional
Klebsiella pneumoniae [35] = assay: Compound was evaluated for its antibacterial activity against Klebsiella pneumoniae 7 ESBL; format: functional
Klebsiella pneumoniae [36] = assay: Compound was evaluated for its antibacterial activity against Klebsiella pneumoniae 9 ESBL; format: functional
Klebsiella pneumoniae [37] = assay: Compound was evaluated for its antibacterial activity against Klebsiella pneumoniae 8 ESBL; format: functional
Salmonella enteritidis [38] = assay: Compound was evaluated for its antibacterial activity against […] enteritidis 1; format: functional, Salmonella enterica subsp. enterica serovar Enteritidis; settings: Salmonella enterica
Escherichia coli [39] = assay: Compound was evaluated for its antibacterial activity against Escherichia coli CCARM 1108 MDR; format: functional
Klebsiella pneumoniae [40] = assay: Compound was evaluated for its antibacterial activity against Klebsiella pneumoniae 1 ESBL; format: functional
Escherichia coli [41] = assay: Compound was evaluated for its antibacterial activity against Escherichia coli CCARM 1115 MDR; format: functional
Escherichia coli [42] = assay: Compound was evaluated for its antibacterial activity against Escherichia coli 0157:H7; format: functional
Escherichia coli [43] = assay: Compound was evaluated for its antibacterial activity against Escherichia coli CCARM 1114 MDR; format: functional
Salmonella typhimurium [44] = assay: Compound was evaluated for its antibacterial activity against Salmonella Typhimurium; format: functional, Salmonella enterica subsp. enterica serovar Typhimurium; settings: Salmonella enterica
Shigella flexneri = assay: Compound was evaluated for its antibacterial activity against Shigella flexneri ATCC 9199; format: functional
Salmonella typhimurium [45] = assay: Compound was evaluated for its antibacterial activity against Salmonella Typhimurium 2; format: functional, Salmonella enterica subsp. enterica serovar Typhimurium; settings: Salmonella enterica
Klebsiella pneumoniae [46] = assay: Compound was evaluated for its antibacterial activity against Klebsiella pneumoniae 6 ESBL; format: functional
Salmonella enteritidis [47] = assay: Compound was evaluated for its antibacterial activity against […] enteritidis 2; format: functional, Salmonella enterica subsp. enterica serovar Enteritidis; settings: Salmonella enterica
Escherichia coli [48] = assay: Compound was evaluated for its antibacterial activity against Escherichia coli CCARM 1109 MDR; format: functional

CO/N=C1\CN(C(=O)[C@@H]2C[C@H](SC3=C(C(=O)O)N4C(=O)[C@H]([C@@H](C)O)[C@H]4[C@H]3C)CN2)CC1CN (some centres undefined)
relative t1/2 (DHP-I hydrolysis vs meropenem) [1]: 0.25 | MIC (Klebsiella aerogenes): 0.098 µg/mL (≈ 0.203 µM) | MIC (Staphylococcus aureus [2]): 0.049 µg/mL (≈ 0.102 µM) | MIC (Pseudomonas aeruginosa [3]): 0.195 µg/mL (≈ 0.405 µM) | MIC (Pseudomonas aeruginosa [4]): 0.098 µg/mL (≈ 0.203 µM) | MIC (Escherichia coli [5]): 0.049 µg/mL (≈ 0.102 µM) | MIC (Pseudomonas aeruginosa [6]): 0.391 µg/mL (≈ 0.812 µM) | MIC (Salmonella typhimurium [7]): 0.098 µg/mL (≈ 0.203 µM) | MIC (Escherichia coli [8]): 0.025 µg/mL (≈ 0.0519 µM) | MIC (Enterobacter cloacae [9]): 0.025 µg/mL (≈ 0.0519 µM) | MIC (Staphylococcus aureus [10]): 0.195 µg/mL (≈ 0.405 µM) | MIC (Streptococcus pyogenes): 0.004 µg/mL (≈ 0.00831 µM) | MIC (Staphylococcus aureus [11]): 0.098 µg/mL (≈ 0.203 µM)

C[C@@H](O)[C@H]1C(=O)N2C(C(=O)O)=C(S[C@@H]3CN[C@H](C(=O)N4C/C(=N\O)C(C(=O)O)C4)C3)[C@H](C)[C@H]12 (some centres undefined)
relative t1/2 (DHP-I hydrolysis vs meropenem) [1]: 0.54 | MIC (Klebsiella aerogenes): 0.049 µg/mL (≈ 0.102 µM) | MIC (Staphylococcus aureus [2]): 0.098 µg/mL (≈ 0.203 µM) | MIC (Pseudomonas aeruginosa [3]): 0.391 µg/mL (≈ 0.81 µM) | MIC (Pseudomonas aeruginosa [4]): 0.195 µg/mL (≈ 0.404 µM) | MIC (Escherichia coli [5]): 0.025 µg/mL (≈ 0.0518 µM) | MIC (Pseudomonas aeruginosa [6]): 0.391 µg/mL (≈ 0.81 µM) | MIC (Salmonella typhimurium [7]): 0.049 µg/mL (≈ 0.102 µM) | MIC (Escherichia coli [8]): 0.013 µg/mL (≈ 0.0269 µM) | MIC (Enterobacter cloacae [9]): 0.025 µg/mL (≈ 0.0518 µM) | MIC (Staphylococcus aureus [10]): 0.195 µg/mL (≈ 0.404 µM) | MIC (Streptococcus pyogenes): 0.013 µg/mL (≈ 0.0269 µM) | MIC (Staphylococcus aureus [11]): 0.098 µg/mL (≈ 0.203 µM)

C[C@@H](O)[C@H]1C(=O)N2C(C(=O)[O-])=C(S[C@@H]3CN[C@H](C(=O)Nc4cccc(C(=O)O)c4)C3)[C@H](C)[C@H]12.O.[Na+]
MIC (Pseudomonas aeruginosa [12]): 8 µg/mL | MIC (Escherichia coli [13]): ≤ 0.008 µg/mL | MIC (Escherichia coli [14]): ≤ 0.008 µg/mL | MIC (Escherichia coli [15]): ≤ 0.008 µg/mL | MIC (Klebsiella pneumoniae [16]): 0.5 µg/mL | MIC (Pseudomonas aeruginosa [17]): 4 µg/mL | MIC (Escherichia coli [18]): 0.03 µg/mL | MIC (Klebsiella pneumoniae [19]): ≤ 0.008 µg/mL | MIC (Escherichia coli [20]): 0.03 µg/mL | MIC (Klebsiella pneumoniae [21]): 0.016 µg/mL | MIC (Pseudomonas aeruginosa [22]): 8 µg/mL | MIC (Enterobacter cloacae [23]): 0.06 µg/mL | MIC (Salmonella enteritidis [24]): ≤ 0.008 µg/mL | MIC (Escherichia coli [25]): ≤ 0.008 µg/mL | MIC (Klebsiella oxytoca): 0.03 µg/mL | MIC (Klebsiella pneumoniae [26]): 0.016 µg/mL | MIC (Salmonella typhimurium [27]): ≤ 0.008 µg/mL | MIC (Escherichia coli [28]): 0.06 µg/mL | MIC (Salmonella enteritidis [29]): ≤ 0.008 µg/mL | MIC (Shigella sonnei): ≤ 0.008 µg/mL | MIC (Escherichia coli [30]): 0.016 µg/mL | MIC (Escherichia coli [31]): 0.016 µg/mL | MIC (Escherichia coli [32]): 0.016 µg/mL | MIC (Klebsiella pneumoniae [33]): 0.06 µg/mL | MIC (Pseudomonas aeruginosa [34]): 8 µg/mL | MIC (Klebsiella pneumoniae [35]): 0.25 µg/mL | MIC (Klebsiella pneumoniae [36]): 0.016 µg/mL | MIC (Klebsiella pneumoniae [37]): 1 µg/mL | MIC (Salmonella enteritidis [38]): ≤ 0.008 µg/mL | MIC (Escherichia coli [39]): 0.016 µg/mL | MIC (Klebsiella pneumoniae [40]): 0.016 µg/mL | MIC (Escherichia coli [41]): 0.06 µg/mL | MIC (Escherichia coli [42]): ≤ 0.008 µg/mL | MIC (Escherichia coli [43]): 0.25 µg/mL | MIC (Salmonella typhimurium [44]): 0.016 µg/mL | MIC (Shigella flexneri): ≤ 0.008 µg/mL | MIC (Salmonella typhimurium [45]): ≤ 0.008 µg/mL | MIC (Klebsiella pneumoniae [46]): 0.06 µg/mL | MIC (Salmonella enteritidis [47]): ≤ 0.008 µg/mL | MIC (Escherichia coli [48]): 0.06 µg/mL

C[C@@H](O)[C@H]1C(=O)N2C(C(=O)O)=C(SCCNC=N)C[C@H]12 [IMIPENEM ANHYDROUS]
relative t1/2 (DHP-I hydrolysis vs meropenem) [1]: 0.17 | MIC (Klebsiella aerogenes): 0.391 µg/mL (≈ 1.31 µM) | MIC (Staphylococcus aureus [2]): 0.013 µg/mL (≈ 0.0434 µM) | MIC (Pseudomonas aeruginosa [3]): 0.781 µg/mL (≈ 2.61 µM) | MIC (Pseudomonas aeruginosa [4]): 0.195 µg/mL (≈ 0.651 µM) | MIC (Escherichia coli [5]): 0.195 µg/mL (≈ 0.651 µM) | MIC (Pseudomonas aeruginosa [6]): 0.781 µg/mL (≈ 2.61 µM) | MIC (Salmonella typhimurium [7]): 0.781 µg/mL (≈ 2.61 µM) | MIC (Escherichia coli [8]): 0.195 µg/mL (≈ 0.651 µM) | MIC (Enterobacter cloacae [9]): 0.195 µg/mL (≈ 0.651 µM) | MIC (Staphylococcus aureus [10]): 0.025 µg/mL (≈ 0.0835 µM) | MIC (Streptococcus pyogenes): 0.007 µg/mL (≈ 0.0234 µM) | MIC (Staphylococcus aureus [11]): 0.025 µg/mL (≈ 0.0835 µM)
